{"source": "ChEMBL document CHEMBL1147601", "about": "“Synthesis, biodistribution and micro-PET imaging of radiolabeled antimitotic agent T138067 analogues” (Bioorg Med Chem Lett, 2004)", "key": {"Mus musculus [1]": {"tested_on": "Mus musculus", "assay": "In vivo biodistribution of compound in blood of MCF-7 transfected with IL-1alpha implanted athymic mice at 30 min post iv injection", "type": "ADME, organism-based", "settings": "0.5 h", "procedure,_shortened": "(§1)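 Tumor-bearing athymic mice 8 weeks after xenograft implantation; tail-vein iv dose of 1–3 mCi [11C]-labeled tracer (subpharmacologic) in conscious restrained animals. Killed by decapitation under halothane at 30 min. Tissues excised and weighed, decay-corrected radioactivity gamma-counted, expressed as % injected dose/g. Tumor/blood and tumor/muscle ratios taken from these values. Mean ± SD, n=3 mice.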"}, "Mus musculus [2]": {"tested_on": "Mus musculus", "assay": "In vivo biodistribution ratio in tumor to that of muscle (T/M ratio) in MCF-7 transfected with IL-1alpha implanted athymic mice", "type": "ADME, organism-based, Muscle tissue", "procedure,_shortened": "as §1"}, "Mus musculus [3]": {"tested_on": "Mus musculus", "assay": "In vivo biodistribution of compound in heart of MDA-MB-435 implanted athymic mice at 30 min post iv injection", "type": "ADME, organism-based", "settings": "0.5 h", "procedure,_shortened": "as §1"}, "Mus musculus [4]": {"tested_on": "Mus musculus", "assay": "In vivo biodistribution of compound in liver of MCF-7 transfected with IL-1alpha implanted athymic mice at 30 min post iv injection", "type": "ADME, organism-based", "settings": "0.5 h", "procedure,_shortened": "as §1"}, "Mus musculus [5]": {"tested_on": "Mus musculus", "assay": "In vivo biodistribution of compound in brain of MDA-MB-435 implanted athymic mice at 30 min post iv injection", "type": "ADME, organism-based", "settings": "0.5 h", "procedure,_shortened": "as §1"}, "Mus musculus [6]": {"tested_on": "Mus musculus", "assay": "In vivo biodistribution of compound in spleen of MCF-7 transfected with IL-1alpha implanted athymic mice at 30 min post iv injection", "type": "ADME, organism-based", "settings": "0.5 h", "procedure,_shortened": "as §1"}, "Mus musculus [7]": {"tested_on": "Mus musculus", "assay": "In vivo biodistribution of compound in small intestine of MCF-7 transfected with IL-1alpha implanted athymic mice at 30 min post iv injection", "type": "ADME, organism-based", "settings": "0.5 h", "procedure,_shortened": "as §1"}, "Mus musculus [8]": {"tested_on": "Mus musculus", "assay": "In vivo biodistribution of compound in tumor of MCF-7 transfected with IL-1alpha implanted athymic mice at 30 min post iv injection", "type": "ADME, organism-based", "settings": "0.5 h", "procedure,_shortened": "as §1"}, "Mus musculus [9]": {"tested_on": "Mus musculus", "assay": "In vivo biodistribution of compound in kidney of MCF-7 transfected with IL-1alpha implanted athymic mice at 30 min post iv injection", "type": "ADME, organism-based", "settings": "0.5 h", "procedure,_shortened": "as §1"}, "Mus musculus [10]": {"tested_on": "Mus musculus", "assay": "In vivo biodistribution of compound in lungs of MDA-MB-435 implanted athymic mice at 30 min post iv injection", "type": "ADME, organism-based, Lung", "settings": "0.5 h", "procedure,_shortened": "as §1"}, "Mus musculus [11]": {"tested_on": "Mus musculus", "assay": "In vivo biodistribution of compound in tumor of MDA-MB-435 implanted athymic mice at 30 min post iv injection", "type": "ADME, organism-based", "settings": "0.5 h", "procedure,_shortened": "as §1"}, "Mus musculus [12]": {"tested_on": "Mus musculus", "assay": "In vivo biodistribution of compound in bone of MCF-7 transfected with IL-1alpha implanted athymic mice at 30 min post iv injection", "type": "ADME, organism-based, Bone element", "settings": "0.5 h", "procedure,_shortened": "as §1"}, "Mus musculus [13]": {"tested_on": "Mus musculus", "assay": "In vivo biodistribution of compound in heart of MCF-7 transfected with IL-1alpha implanted athymic mice at 30 min post iv injection", "type": "ADME, organism-based", "settings": "0.5 h", "procedure,_shortened": "as §1"}, "Mus musculus [14]": {"tested_on": "Mus musculus", "assay": "In vivo biodistribution of compound in bone of MDA-MB-435 implanted athymic mice at 30 min post iv injection", "type": "ADME, organism-based, Bone element", "settings": "0.5 h", "procedure,_shortened": "as §1"}, "[15]": {"assay": "In vivo biodistribution ratio in tumor to that of blood (T/B ratio) in MDA-MB-435 implanted athymic mice", "type": "functional", "procedure,_shortened": "(§2)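 Athymic mice 8 weeks after MDA-MB-435 xenograft implantation received a subpharmacologic iv tail-vein dose of the 11C-labelled tracer under conscious restraint. They were killed by decapitation under halothane at 30 min post injection. Tissues were excised and weighed, and decay-corrected radioactivity was gamma-counted as % id/g. The ratio is tumor %id/g over muscle or blood %id/g, given as mean ± SD of n=3 mice.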"}, "Mus musculus [16]": {"tested_on": "Mus musculus", "assay": "In vivo biodistribution of compound in kidneys of MDA-MB-435 implanted athymic mice at 30 min post iv injection", "type": "ADME, organism-based, Kidney", "settings": "0.5 h", "procedure,_shortened": "as §1"}, "Mus musculus [17]": {"tested_on": "Mus musculus", "assay": "In vivo biodistribution of compound in liver of MDA-MB-435 implanted athymic mice at 30 min post iv injection", "type": "ADME, organism-based", "settings": "0.5 h", "procedure,_shortened": "as §1"}, "Mus musculus [18]": {"tested_on": "Mus musculus", "assay": "In vivo biodistribution of compound in lungs of MCF-7 transfected with IL-1alpha implanted athymic mice at 30 min post iv injection", "type": "ADME, organism-based, Lung", "settings": "0.5 h", "procedure,_shortened": "as §1"}, "Mus musculus [19]": {"tested_on": "Mus musculus", "assay": "In vivo biodistribution of compound in muscle of MCF-7 transfected with IL-1alpha implanted athymic mice at 30 min post iv injection", "type": "ADME, organism-based, Muscle tissue", "settings": "0.5 h", "procedure,_shortened": "as §1"}, "Mus musculus [20]": {"tested_on": "Mus musculus", "assay": "In vivo biodistribution of compound in brain of MCF-7 transfected with IL-1alpha implanted athymic mice at 30 min post iv injection", "type": "ADME, organism-based", "settings": "0.5 h", "procedure,_shortened": "as §1"}, "Mus musculus [21]": {"tested_on": "Mus musculus", "assay": "In vivo biodistribution of compound in small intestine of MDA-MB-435 implanted athymic mice at 30 min post iv injection", "type": "ADME, organism-based", "settings": "0.5 h", "procedure,_shortened": "as §1"}, "Mus musculus [22]": {"tested_on": "Mus musculus", "assay": "In vivo biodistribution of compound in spleen of MDA-MB-435 implanted athymic mice at 30 min post iv injection", "type": "ADME, organism-based", "settings": "0.5 h", "procedure,_shortened": "as §1"}, "[23]": {"assay": "In vivo biodistribution ratio in tumor to that of blood (T/B ratio) in MCF-7 transfected with IL-1alpha implanted athymic mice", "type": "ADME, organism-based", "settings": "mouse", "procedure,_shortened": "as §1"}, "Mus musculus [24]": {"tested_on": "Mus musculus", "assay": "In vivo biodistribution of compound in blood of MDA-MB-435 implanted athymic mice at 30 min post iv injection", "type": "ADME, organism-based", "settings": "0.5 h", "procedure,_shortened": "as §1"}, "Mus musculus [25]": {"tested_on": "Mus musculus", "assay": "In vivo biodistribution of compound in muscle of MDA-MB-435 implanted athymic mice at 30 min post iv injection", "type": "ADME, organism-based, Muscle tissue", "settings": "0.5 h", "procedure,_shortened": "as §1"}, "[26]": {"assay": "In vivo biodistribution ratio in tumor to that of muscle (T/M ratio) in MDA-MB-435 implanted athymic mice", "type": "functional, Muscle tissue", "procedure,_shortened": "as §2"}}}
{"smiles": "[11CH3]Oc1ccc(NS(=O)(=O)c2c(F)c(F)c(F)c(F)c2F)cc1F", "values": [{"measurement": "Injected dose/g", "setting": "Mus musculus [1]", "value": 1.68, "unit": "%"}, {"measurement": "Ratio", "setting": "Mus musculus [2]", "value": 0.89}, {"measurement": "Injected dose/g", "setting": "Mus musculus [3]", "value": 8.54, "unit": "%"}, {"measurement": "Injected dose/g", "setting": "Mus musculus [4]", "value": 6.79, "unit": "%"}, {"measurement": "Injected dose/g", "setting": "Mus musculus [5]", "value": 1.03, "unit": "%"}, {"measurement": "Injected dose/g", "setting": "Mus musculus [6]", "value": 2.01, "unit": "%"}, {"measurement": "Injected dose/g", "setting": "Mus musculus [7]", "value": 5.16, "unit": "%"}, {"measurement": "Injected dose/g", "setting": "Mus musculus [8]", "value": 1.51, "unit": "%"}, {"measurement": "Injected dose/g", "setting": "Mus musculus [9]", "value": 3.34, "unit": "%"}, {"measurement": "Injected dose/g", "setting": "Mus musculus [10]", "value": 9.2, "unit": "%"}, {"measurement": "Injected dose/g", "setting": "Mus musculus [11]", "value": 1.92, "unit": "%"}, {"measurement": "Injected dose/g", "setting": "Mus musculus [12]", "value": 1.31, "unit": "%"}, {"measurement": "Injected dose/g", "setting": "Mus musculus [13]", "value": 1.75, "unit": "%"}, {"measurement": "Injected dose/g", "setting": "Mus musculus [14]", "value": 1.75, "unit": "%"}, {"measurement": "Ratio", "setting": "[15]", "value": 5.63}, {"measurement": "Injected dose/g", "setting": "Mus musculus [16]", "value": 17.62, "unit": "%"}, {"measurement": "Injected dose/g", "setting": "Mus musculus [17]", "value": 14.92, "unit": "%"}, {"measurement": "Injected dose/g", "setting": "Mus musculus [18]", "value": 4.95, "unit": "%"}, {"measurement": "Injected dose/g", "setting": "Mus musculus [19]", "value": 1.7, "unit": "%"}, {"measurement": "Injected dose/g", "setting": "Mus musculus [20]", "value": 1.53, "unit": "%"}, {"measurement": "Injected dose/g", "setting": "Mus musculus [21]", "value": 6.19, "unit": "%"}, {"measurement": "Injected dose/g", "setting": "Mus musculus [22]", "value": 2.95, "unit": "%"}, {"measurement": "Kp", "setting": "[23]", "value": 0.94}, {"measurement": "Injected dose/g", "setting": "Mus musculus [24]", "value": 0.35, "unit": "%"}, {"measurement": "Injected dose/g", "setting": "Mus musculus [25]", "value": 1.99, "unit": "%"}, {"measurement": "Ratio", "setting": "[26]", "value": 1.01}]}
